# TAAR1 ag: human TAAR1 agonism; Q96RJ0; CHO RD-HGA16 TAAR1, Fluo-8 calcium fluorescence; vehicle wells 0%, saturating PEA agonist 100%; activation, % at 3 µM; 360,000 tested, 0.99% active;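 active = activation above the mean activation of all test compounds in the run plus 3 SD, cut at about 38% in these data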
# Target sequence (Q96RJ0 whole entry, looked up): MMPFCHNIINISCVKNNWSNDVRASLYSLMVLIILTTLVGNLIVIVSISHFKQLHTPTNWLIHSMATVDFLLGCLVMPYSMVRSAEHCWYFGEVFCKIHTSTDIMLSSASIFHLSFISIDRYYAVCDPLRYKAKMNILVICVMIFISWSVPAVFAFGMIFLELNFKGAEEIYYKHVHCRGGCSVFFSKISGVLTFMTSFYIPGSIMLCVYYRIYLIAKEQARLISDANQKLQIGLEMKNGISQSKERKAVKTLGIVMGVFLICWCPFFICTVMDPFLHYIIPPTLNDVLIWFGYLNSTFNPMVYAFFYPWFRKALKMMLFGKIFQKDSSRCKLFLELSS
#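 Test system: RD-HGA16 (CHO) cells co-expressing Gα16 and hTAAR1; dosing: one-point dosing at 3 µM (nominal); timing: 17-24 h seeding, 75 min 37 °C dye, 30 min RT; signal: kinetic Fluo-8 calcium fluorescence; read-out basis: % activation relative to PEA EC100 response; controls: DMSO and PEA EC100; replicates: n 1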
# rCAG RNA binder: molecules binding r(CAG) RNA repeats; 370,000 tested, 1.3% active; AID 651821; r(CAG) RNA repeat, TO-PRO-1 dye displacement fluorescence; inhibition, % at 3 µM;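 active = inhibition above the plate cutoff, the mean of all test compounds on that plate plus 3 SD, cut at about 35% in these data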;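 note: higher means more dye released from RNA so lower well fluorescence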
# core dimer inh: blocks dimerization of HCV core protein. 300,000 tested, 0.33% active. AID 1899. TR-FRET GST/Flag-core106 dimerization, 1536-well. inhibition, % at 5 µM;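 active = inhibition above the mean of all tested compounds plus 3 SD, set per screening campaign, cut at about 45% in these data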
#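 assay system = GST-tagged and Flag-tagged HCV core protein residues 1-106 | controls = unlabelled core106 and no-GST-core106 wells | incubation = compound-protein-antibody incubation 4 h at 22.5 °C | probe or stimulus = Eu donor and XL665 acceptor anti-tag antibodies | read-out = % inhibition based on acceptor/donor emission ratio | signal = TR-FRET 671 and 617 nm emission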
# TAAR1 antag: human TAAR1 antagonism | Q96RJ0 | CHO RD-HGA16 TAAR1, Fluo-8 calcium fluorescence, antagonist | inhibition, % at 3 µM | 360,000 tested, 1.5% active | AID 624466;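 active = inhibition above a per-plate cutoff, the mean inhibition of test compounds on that plate plus 3 SD, cut at about 49% in these data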
#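 Material: CHO RD-HGA16 cells bearing hTAAR1; compound dosing: one-point dosing, 3 µM nominal final; schedule: dye loading 75 min at 37 °C, then 30 min room temperature; measured by: calcium fluorescence with Fluo-8; control set: vehicle and agonist controls; replication: n of 1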
# HCV NS3 hel inh: HCV NS3 helicase inhibition; AID 1800; 290,000 tested, 0.56% active; inhibition, % at 10.9 µM; NS3 helicase DNA unwinding, Cy5 molecular beacon fluorescence;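 active = inhibition above the mean of all tested compounds plus 3 SD, set per campaign, cut at about 35% in these data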
#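 assay system = NS3 helicase fragment of HCV | buffer or medium = MOPS pH 6.5, MgCl2, DTT, Tween20, BSA | timing = 60 min unwinding reaction at 25 °C after ATP addition | signal = Cy5 beacon fluorescence read at start and 1 h | read-out basis = % inhibition of unwinding | control set = low DMSO, high thioflavine S at 110 µM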
# TAAR1 ag conf: human TAAR1 agonism, confirmed. activation, % at 3 µM. AID 651783. CHO RD-HGA16 TAAR1, Fluo-8 calcium fluorescence; scaled: DMSO 0%, maximal phenethylamine 100%. 2,400 tested, 82% active. shares compounds with TAAR1 ag;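 active = activation above a cutoff set at the run's mean compound activation plus 3 SD, cut at about 39% in these data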
# Ga16 ag counter: nonselective agonism, TAAR1 counter-screen | activation, % at 3 µM | 2,400 tested, 50% active | shares compounds with TAAR1 ag | CHO-Ga16 parental, Fluo-8 calcium fluorescence; normalized to maximal ATP response, DMSO zero;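 active = activation above the run cutoff, the mean activation over all tested wells plus 3 SD, cut at about 12% in these data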
# TAAR1 desens: counter-screen for human TAAR1 agonists: agonists that desensitize TAAR1 | shares compounds with TAAR1 ag | CHO RD-HGA16 hTAAR1, Fluo-8 calcium, beta-PEA response inhibition | inhibition, % at 3 µM | 2,400 tested, 46% active | AID 651951;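 active = inhibition above the run cutoff, the mean inhibition of all test compounds plus 3 SD, cut at about 49% in these data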;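 note: beta-PEA stimulus applied at its EC80; loss of beta-PEA calcium signal after compound pretreatment read as receptor desensitization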
# Ga16 antag count: counter-screen for TAAR1 agonists: nonselective Ga16 antagonists | shares compounds with TAAR1 ag | CHO-Ga16 ATP-induced calcium, Fluo-8 fluorescence | inhibition, % at 3 µM | 2,400 tested, 39% active | AID 651952;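 active = inhibition above the plate's mean compound inhibition plus 3 SD, computed per plate, cut at about 22% in these data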
# A number is an active result; . = inactive; / = no result given; ! = not active in a repeat. In the library only some 3.7% were active in any assay of this set; here they are far more common.
SMILES,TAAR1 ag,rCAG RNA binder,core dimer inh,TAAR1 antag,HCV NS3 hel inh,TAAR1 ag conf,Ga16 ag counter,TAAR1 desens,Ga16 antag count
C[C@H](c1ccccc1)N1C[C@@H](COCc2ccccc2)Oc2cccc(N3CCCC3)c2S1(=O)=O,.,.,/,.,/,/,/,/,/
CC(/C=N/n1cnnc1)=C\c1ccccc1,102,.,.,.,.,87,63,.,.
c1ccc(CCNCc2cccs2)nc1,52,.,/,.,/,66,.,.,.
Nc1[nH]c(C(=O)c2ccccc2)c(-c2ccccc2Cl)c1C(=O)NCCc1c[nH]c2ccccc12,.,.,/,.,/,/,/,/,/
Cc1ccc(Cn2nnc3c2-c2cc(F)ccc2S(=O)(=O)N(C(C)(C)C)C3)cc1,/,.,/,/,/,/,/,/,/
CC(C)(C)c1ccc(C#C[C@@H]2C=C[C@@H](O)[C@@H](COC(=O)NCc3ccccc3)O2)cc1,.,.,/,.,/,/,/,/,/
Fc1ccccc1-c1nc(-c2ccc(-c3nn[nH]n3)cc2)no1,51,.,/,.,/,.,16,.,.
S=C(SSC(=S)N1CCOCC1)N1CCOCC1,56,.,/,.,/,54,23,.,.
O=C(NN1CCOCC1)c1cc(-c2cccs2)nc2ccccc12,.,.,.,.,.,/,/,/,/
CCOc1ccc(Br)cc1CC(=O)O,.,.,.,.,.,/,/,/,/
COC(=O)[C@H]1C[C@@]2(N3CCCC3)c3ccccc3N(C(=O)OC(C)(C)C)[C@H]2N1C(=O)OC(C)(C)C,/,.,/,/,/,/,/,/,/
c1ccc(C2(CN3CCNC[C@H]3Cc3cccc4ccccc34)CC2)cc1,43.9,.,.,.,/,47.3,18.6,.,26.2
O=C(Nc1ccccc1)Nc1ccc(Nc2ccccc2)cc1,.,.,.,.,/,/,/,/,/
CN(C)CCSc1nnc2[nH]c3ccccc3c2n1,44,.,.,.,.,83,.,.,.
Cc1cc(NS(=O)(=O)c2ccc(NC(=S)NC(=O)c3ccccc3)cc2)no1,.,.,.,.,.,/,/,/,/
O=C(Cc1ccccc1)NC(=S)Nc1cc(C(F)(F)F)ccc1Cl,53.2,.,.,49.3,.,49.0,20.4,.,.
CCN1CCc2c(sc(NC(=O)Cc3ccccc3)c2C(N)=O)C1,.,.,.,.,.,/,/,/,/
CCN(c1ccccc1)S(=O)(=O)c1nnc(NC(=O)c2ccco2)s1,.,.,.,.,.,/,/,/,/
Cc1onc(-c2ccccc2)c1C(=O)NNC(=S)NC(=O)/C=C/c1cccs1,115,.,.,69,.,107,94,79,62
COc1ccc(-c2cc(-c3cccnc3)c(C#N)c(N)n2)cc1,46,.,.,.,.,.,.,.,22
COc1ccc(C(=O)NNC(=S)NC(=O)c2ccc(Br)o2)cc1OC,50,.,.,.,.,.,13,.,.
Cc1ccc(NCC(=O)N/N=C\c2ccc([N+](=O)[O-])o2)cc1,.,.,.,.,.,/,/,/,/
Nc1[nH]c2cc(Cl)ccc2c1C(=O)NCCc1ccc(Cl)cc1,/,.,/,/,/,/,/,/,/
NC(N)=N/N=C/c1ccc(Br)cc1,58.4,.,.,.,.,80.5,.,.,.
COC(=O)C1CN(Cc2cn(Cc3ccc(C)cc3)nn2)CCS(=O)(=O)N1Cc1ccc(F)cc1 (stereo not drawn),/,.,/,/,/,/,/,/,/
CCCCN1Cc2cc(C(=O)c3cc(F)ccc3O)cnc2NC1=O,82.1,.,.,.,.,53.1,23.8,.,.
c1coc(-c2nnc3n2N=C(c2ccc4c(c2)OCO4)CS3)c1,/,.,/,/,/,/,/,/,/
c1ccc(C[C@H]2CN=C(Nc3ccccc3)N2CCCC2CCCCC2)cc1,46.9,.,/,.,/,.,.,.,.
CCC(=O)N(Cc1ccccc1)c1ccccc1C(=O)Nc1cc(OC)ccc1OC,/,.,/,/,/,/,/,/,/
COc1ccc(C(=O)CC(=O)C(=O)Nc2cccc([N+](=O)[O-])c2C)cc1,71,.,.,.,.,83,62,.,23

# High-throughput results: PubChem BioAssay, The Scripps Research Institute Molecular Screening Center
